hERG rescue = hERG (human) protection from proarrhythmic block. CHO-hERG, FluxOR thallium flux, dofetilide IC70 present. activation (rescue from dofetilide block), less the hit threshold, % at 10 µM. actives 0.51% (n = 310,000). Q12809;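 active = activation above the mean of controls blocked by dofetilide plus 5 SD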;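 also: thallium influx through hERG after potassium depolarization seen as dye fluorescence rise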
KCNK9 inh = blocks the human KCNK9 two-pore domain potassium channel; Q9NPC2; HEK293 KCNK9, FluxOR thallium flux fluorescence; hits give low values; B-score at 10 µM; actives 1.2% (n = 310,000);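 active = ratio B-score over 3 SD below the library mean, with starting fluorescence within 5 SD of its mean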;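 also: negative B-score means less thallium flux so channel inhibition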
Kir21 block = blocks the mouse Kir2.1 inward-rectifier potassium channel. actives 0.85% (n = 310,000). HEK293-Kir2.1, FluxOR thallium flux fluorescence; hits give low values. B-score at 10 µM. P35561;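 active = fluorescence ratio B-score at or below minus 3 SD of library scores, with starting-brightness B-score within 2 SD, cut at about -4.2 in these data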;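 also: channel flux triggered by added potassium and thallium sulfate stimulus; B-score of peak minus minimum fluorescence over baseline after thallium stimulus; more negative B-score means stronger Kir2.1 block with less thallium influx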
KCNQ1 act = potentiates or activates the human KCNQ1 potassium channel. B-score at 10 µM. AID 2648. actives 0.35% (n = 310,000). CHO-K1 KCNQ1, thallium flux FluxOR fluorescence; hits give high values;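 active = fluorescence ratio B-score, a plate-corrected score, at least three library SD, with initial intensity B-score within 5 SD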
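System: CHO-K1 cells stably expressing KCNQ1 / Medium: assay buffer for compound exposure, DMSO matched across wells / Reagent: thallium- and potassium-containing depolarizing buffer / Compound: one concentration, matched DMSO / Incubation: 20 min compound pretreatment at room temperature / Measured by: kinetic FluxOR fluorescence, 10 s baseline plus 110 s post-stimulus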
KCNK3 block = human KCNK3 channel inhibition, primary screen; B-score at 10 µM; actives 0.84% (n = 340,000); O14649; CHO-KCNK3 thallium flux, FluxOR fluorescence; hits give low values;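 active = B-score under library mean minus 4 SD, starting fluorescence ratio at most library mean plus 5 SD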;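 also: more negative B-score means stronger inhibition of thallium flux through KCNK3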
Target sequence (O14649 whole entry, looked up): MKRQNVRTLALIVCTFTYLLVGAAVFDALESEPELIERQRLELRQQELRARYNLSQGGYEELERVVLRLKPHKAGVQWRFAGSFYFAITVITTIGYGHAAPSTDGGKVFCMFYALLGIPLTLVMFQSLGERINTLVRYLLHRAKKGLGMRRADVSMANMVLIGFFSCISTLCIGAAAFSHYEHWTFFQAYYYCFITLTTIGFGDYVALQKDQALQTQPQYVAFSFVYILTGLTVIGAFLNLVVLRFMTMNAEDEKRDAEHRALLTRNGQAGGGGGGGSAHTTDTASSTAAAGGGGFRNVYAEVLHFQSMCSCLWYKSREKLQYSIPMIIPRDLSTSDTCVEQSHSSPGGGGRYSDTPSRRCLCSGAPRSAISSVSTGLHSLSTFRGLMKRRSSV
KCNQ1 inh = human KCNQ1 channel inhibition; CHO-K1 KCNQ1, FluxOR thallium flux fluorescence; hits give high values; B-score at 10 µM; actives 1.3% (n = 310,000);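 active = compounds whose thallium flux B-score, printed positive for inhibition, exceeds three library SD while starting fluorescence stays within three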;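 also: channel opened by potassium depolarization with thallium stimulus after 20 min compound exposure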
KCNK9 inh conf = human KCNK9 inhibitor confirmation; shares compounds with KCNK9 inh; HEK293 KCNK9 cells, FluxOR thallium flux fluorescence; inhibition, % at 10 µM; actives 43% (n = 4,900); AID 492992;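 active = thallium signal inhibited by more than 5 SD of the compound-free buffer control wells, on both duplicate plates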
Kir21 sel = tests whether KCNK9 modulators also affect mouse Kir2.1. AID 492993. Kir2.1 cells, FluxOR thallium flux fluorescence. inhibition, % at 10 µM. actives 4% (n = 4,900). shares compounds with KCNK9 inh;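 active = thallium signal drop more than 5 SD beyond the mean of the no-compound control wells, seen in both duplicate plates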;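 also: signal is fluorescence rise after thallium addition divided by baseline fluorescence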
KCNK9 uninduced = non-induced cell nonspecific activity of KCNK9 modulators | inhibition, % at 10 µM | actives 40% (n = 4,900) | shares compounds with KCNK9 inh | non-induced KCNK9-HEK293, FluxOR thallium flux | AID 492997;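 active = thallium signal drop beyond 5 SD of the untreated control mean, on both duplicate plates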
A number is an active result. In the library only some 3.7% were active in any assay of this set; here they are far more common.

How did Cc1ccc(OCCn2c(C)c(/C=N/n3cnnc3)c3ccccc32)cc1 do in these assays?
hERG rescue: inactive; KCNK9 inh: inactive; Kir21 block: inactive; KCNQ1 act: inactive; KCNK3 block: inactive; KCNQ1 inh: inactive

How did COc1ccc(OC)c(C=Nc2ccccc2-c2nc3ccccc3[nH]2)c1 do in these assays?
hERG rescue: inactive; KCNK9 inh: -8.4; Kir21 block: inactive; KCNQ1 act: inactive; KCNK3 block: inactive; KCNQ1 inh: inactive; KCNK9 inh conf: 39%; Kir21 sel: inactive; KCNK9 uninduced: 28%

What do the screens show for `O=C(NCC(c1ccco1)N1CCN(c2ccccc2)CC1)C(=O)NC1CCCCC1` (stereo not drawn)?
hERG rescue: inactive; KCNK9 inh: inactive; Kir21 block: inactive; KCNQ1 act: inactive; KCNK3 block: inactive; KCNQ1 inh: inactive

What do the screens show for `O=C(COC(=O)c1cccc(NS(=O)(=O)c2ccc(F)c(F)c2)c1)NC(=O)NC1CCCCC1`?
hERG rescue: inactive; KCNK9 inh: inactive; Kir21 block: inactive; KCNQ1 act: inactive; KCNK3 block: inactive; KCNQ1 inh: inactive

Results for O=C1C2C3C=CC(C4CC34)C2C(=O)N1/N=C/c1ccc(-c2ccc(Cl)cc2[N+](=O)[O-])o1 (stereo not drawn) ?
hERG rescue: inactive; KCNK9 inh: inactive; Kir21 block: inactive; KCNQ1 act: inactive; KCNK3 block: inactive; KCNQ1 inh: inactive; KCNK9 inh conf: inactive; Kir21 sel: inactive; KCNK9 uninduced: inactive

What do the screens show for `CN(C)S(=O)(=O)c1ccc(N2CCCC2)c(C(=O)Nc2ccccc2Br)c1`?
hERG rescue: inactive; KCNK9 inh: inactive; Kir21 block: inactive; KCNQ1 act: inactive; KCNK3 block: inactive; KCNQ1 inh: inactive; KCNK9 inh conf: inactive; Kir21 sel: inactive; KCNK9 uninduced: inactive

Results for Cc1ccc(COc2ccsc2-c2n[nH]c(=S)n2C)cc1 ?
hERG rescue: inactive; KCNK9 inh: inactive; Kir21 block: inactive; KCNQ1 act: inactive; KCNK3 block: inactive; KCNQ1 inh: inactive

What do the screens show for `CC(C)CCNC(=O)c1onc(CSc2ccccc2)c1C(=O)NCCC(C)C`?
hERG rescue: inactive; KCNK9 inh: inactive; Kir21 block: inactive; KCNQ1 act: inactive; KCNK3 block: inactive; KCNQ1 inh: inactive; KCNK9 inh conf: inactive; Kir21 sel: inactive; KCNK9 uninduced: inactive

What do the screens show for `Cc1nc(-c2cccc(S(=O)(=O)N3CCCCCC3)c2)cs1`?
hERG rescue: inactive; KCNK9 inh: inactive; Kir21 block: inactive; KCNQ1 act: inactive; KCNK3 block: inactive; KCNQ1 inh: inactive; KCNK9 inh conf: inactive; Kir21 sel: inactive; KCNK9 uninduced: inactive

What do the screens show for `Cc1nn(-c2ccccc2)c(N)c1N=Nc1ccccc1`?
hERG rescue: inactive; KCNK9 inh: -11; Kir21 block: inactive; KCNQ1 act: inactive; KCNK3 block: inactive; KCNQ1 inh: inactive; KCNK9 inh conf: 29%; Kir21 sel: inactive; KCNK9 uninduced: 28%

Results for Cc1cccc2c(C(=O)O)cc(-c3cccnc3)nc12 ?
hERG rescue: inactive; KCNK9 inh: inactive; Kir21 block: inactive; KCNQ1 act: inactive; KCNK3 block: inactive; KCNQ1 inh: inactive

Results for COc1ccc(F)cc1C(=O)C1CCCN(Cc2cn(C)c3ccccc23)C1 (stereo not drawn) ?
hERG rescue: inactive; KCNK9 inh: inactive; Kir21 block: inactive; KCNQ1 act: inactive; KCNK3 block: inactive; KCNQ1 inh: inactive; KCNK9 inh conf: inactive; Kir21 sel: inactive; KCNK9 uninduced: inactive

What do the screens show for `Cc1ccc2nc(NS(=O)(=O)c3cn(C)nc3C)sc2c1`?
hERG rescue: inactive; KCNK9 inh: inactive; Kir21 block: inactive; KCNQ1 act: inactive; KCNK3 block: inactive; KCNQ1 inh: inactive
